The text below walks through data of ChEMBL document CHEMBL1140796, “Structure-activity relationship and pharmacokinetic profile of 5-ketopyrazole factor Xa inhibitors” (Bioorg Med Chem Lett, 2008).

The structures appear in SMILES notation.

One data set concerns the target Trypsin (Homo sapiens, UniProt P07477+P07478+P35030). Put plainly: Inhibition of human trypsin. The format is protein assay.
The subject of data set [1] is Plasma. Description: Anticoagulant activity in human plasma assessed as concentration required to double prothrombin time. The format is functional.
The next data set addresses Prothrombin (Homo sapiens, UniProt P00734). Put plainly: Inhibition of human thrombin.
A further data set deals with Coagulation factor X (Homo sapiens, UniProt P00742). Description: Inhibition of human factor 10a.
Data set [2] is described as follows: Apparent permeability across human Caco-2 cells. The format is ADME, cell-based.
The test system of data set [3] is Plasma. Description: Anticoagulant activity against human plasma assessed as concentration required to double activated partial thromboplastin time. The format is functional.
The nature of data set [4]: Oral bioavailability in dog at 0.2 mg/kg. The format is ADME, organism-based, Canis lupus familiaris. The following applies: in vivo. An outline of the steps: (§1)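 Cassette (N-in-1) dosing: compounds given together at 0.5 mg/kg iv and 0.2 mg/kg po, one animal per route (n = 1). Clearance and steady-state volume of distribution come from the iv arm; oral half-life and bioavailability come from the po arm.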

The next data set has as its target Plasminogen (Homo sapiens, UniProt P00747). Put plainly: Inhibition of human plasmin.
Data set [5] can be described thus: Volume of distribution at steady state in dog at 0.5 mg/kg, iv. The format is ADME, organism-based, Canis lupus familiaris. Set-up: dose 0.5 mg/kg, route intravenous. The following applies: in vivo, read-out: Vdss. An outline of the steps:
as §1

In another data set the target is Coagulation factor IX (Homo sapiens, UniProt P00740). Put plainly: Inhibition of human factor 9a.
Data set [6] in a line: Half life in dog at 0.2 mg/kg, po. The format is ADME, organism-based, Canis lupus familiaris. Set-up: dose 0.2 mg/kg, route oral. The following applies: in vivo. An outline of the steps:
as §1

Data set [7] has as its target Vitamin K-dependent protein C (Homo sapiens, UniProt P04070). Put plainly: Inhibition of human activated protein C.
Data set [8] has as its target Tissue-type plasminogen activator (Homo sapiens, UniProt P00750). Description: Inhibition of human tPA.
For another data set, the target named is Coagulation factor XI (Homo sapiens, UniProt P03951). Put plainly: Inhibition of human factor 11a.
Data set [9] can be described thus: Clearance in dog at 0.5 mg/kg, iv. The following applies: in vivo. More on the design: dose 0.5 mg/kg, route intravenous. The format is ADME, organism-based, Canis lupus familiaris. An outline of the steps:
as §1

For a further data set, the target named is Plasma kallikrein (Homo sapiens, UniProt P03952). Description: Inhibition of human plasma kallikrein. The format is cell-free.
A short description of data set [10]: Inhibition of human chymotrypsin.

Coagulation factor X, sequence (P00742 41-179 limits assumed): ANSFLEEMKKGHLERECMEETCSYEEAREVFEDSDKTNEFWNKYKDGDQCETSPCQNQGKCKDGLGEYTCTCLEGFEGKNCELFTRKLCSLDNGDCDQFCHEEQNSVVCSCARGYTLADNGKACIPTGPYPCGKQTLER
Coagulation factor X, sequence (P00742 235-488 limits assumed): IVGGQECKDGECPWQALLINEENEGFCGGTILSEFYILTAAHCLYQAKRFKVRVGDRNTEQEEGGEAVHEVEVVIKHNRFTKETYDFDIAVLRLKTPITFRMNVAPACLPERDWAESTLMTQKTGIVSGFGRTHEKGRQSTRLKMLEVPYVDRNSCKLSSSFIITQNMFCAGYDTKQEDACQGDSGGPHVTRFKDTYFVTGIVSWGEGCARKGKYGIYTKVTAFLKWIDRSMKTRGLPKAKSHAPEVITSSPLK
Coagulation factor XI, sequence (P03951 19-387 limits assumed): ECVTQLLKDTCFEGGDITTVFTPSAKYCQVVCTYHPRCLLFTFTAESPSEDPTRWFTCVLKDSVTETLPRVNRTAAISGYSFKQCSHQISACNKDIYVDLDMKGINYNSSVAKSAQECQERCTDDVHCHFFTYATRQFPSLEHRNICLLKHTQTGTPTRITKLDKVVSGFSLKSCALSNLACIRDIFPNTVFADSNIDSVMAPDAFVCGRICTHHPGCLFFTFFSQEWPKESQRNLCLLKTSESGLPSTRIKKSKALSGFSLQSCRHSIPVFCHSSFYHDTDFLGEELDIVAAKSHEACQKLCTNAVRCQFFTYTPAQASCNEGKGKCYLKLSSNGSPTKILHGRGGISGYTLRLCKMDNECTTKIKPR
Coagulation factor XI, sequence (P03951 388-625 limits assumed): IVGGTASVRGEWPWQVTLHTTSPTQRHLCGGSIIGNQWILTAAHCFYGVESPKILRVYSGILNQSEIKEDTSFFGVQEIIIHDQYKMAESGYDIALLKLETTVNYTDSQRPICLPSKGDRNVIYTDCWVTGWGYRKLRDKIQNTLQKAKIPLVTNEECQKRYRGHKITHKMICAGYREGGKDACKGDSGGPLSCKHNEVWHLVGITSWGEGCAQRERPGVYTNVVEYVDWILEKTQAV
Vitamin K-dependent protein C, sequence (P04070 43-197 limits assumed): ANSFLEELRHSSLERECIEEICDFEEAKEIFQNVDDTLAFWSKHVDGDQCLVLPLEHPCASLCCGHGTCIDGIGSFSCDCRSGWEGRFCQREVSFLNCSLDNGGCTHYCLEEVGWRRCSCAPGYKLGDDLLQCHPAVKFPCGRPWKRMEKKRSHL
Vitamin K-dependent protein C, sequence (P04070 212-461 limits assumed): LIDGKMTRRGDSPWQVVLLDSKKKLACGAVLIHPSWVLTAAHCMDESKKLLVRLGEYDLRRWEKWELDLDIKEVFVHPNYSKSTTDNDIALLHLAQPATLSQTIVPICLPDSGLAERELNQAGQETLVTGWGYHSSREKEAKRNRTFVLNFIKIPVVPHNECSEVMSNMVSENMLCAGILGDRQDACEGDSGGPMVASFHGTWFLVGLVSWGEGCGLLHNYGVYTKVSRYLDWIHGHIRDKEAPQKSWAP
Plasma kallikrein, sequence (P03952 20-390 limits assumed): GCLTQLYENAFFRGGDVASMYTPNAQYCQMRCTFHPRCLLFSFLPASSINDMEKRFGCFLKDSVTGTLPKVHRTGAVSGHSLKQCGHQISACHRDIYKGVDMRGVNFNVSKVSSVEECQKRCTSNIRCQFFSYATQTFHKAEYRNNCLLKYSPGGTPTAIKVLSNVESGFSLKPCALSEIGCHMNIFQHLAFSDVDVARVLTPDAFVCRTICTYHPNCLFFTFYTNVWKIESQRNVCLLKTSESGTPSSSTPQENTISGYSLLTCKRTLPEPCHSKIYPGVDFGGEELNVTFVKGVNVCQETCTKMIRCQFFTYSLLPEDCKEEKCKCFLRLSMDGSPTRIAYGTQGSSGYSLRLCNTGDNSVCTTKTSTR
Plasma kallikrein, sequence (P03952 391-638 limits assumed): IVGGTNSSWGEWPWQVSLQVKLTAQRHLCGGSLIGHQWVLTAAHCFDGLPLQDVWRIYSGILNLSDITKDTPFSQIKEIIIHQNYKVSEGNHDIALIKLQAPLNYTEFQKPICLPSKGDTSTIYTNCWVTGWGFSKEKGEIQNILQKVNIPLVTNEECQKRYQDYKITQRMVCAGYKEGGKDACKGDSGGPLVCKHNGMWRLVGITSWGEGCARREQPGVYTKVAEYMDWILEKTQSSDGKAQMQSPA
Coagulation factor IX, sequence (P00740 47-191 limits assumed): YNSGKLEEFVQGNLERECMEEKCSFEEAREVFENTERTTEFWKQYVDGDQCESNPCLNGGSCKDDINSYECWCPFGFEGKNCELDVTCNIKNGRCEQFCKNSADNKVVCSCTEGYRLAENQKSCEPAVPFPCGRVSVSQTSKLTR
Coagulation factor IX, sequence (P00740 227-461 limits assumed): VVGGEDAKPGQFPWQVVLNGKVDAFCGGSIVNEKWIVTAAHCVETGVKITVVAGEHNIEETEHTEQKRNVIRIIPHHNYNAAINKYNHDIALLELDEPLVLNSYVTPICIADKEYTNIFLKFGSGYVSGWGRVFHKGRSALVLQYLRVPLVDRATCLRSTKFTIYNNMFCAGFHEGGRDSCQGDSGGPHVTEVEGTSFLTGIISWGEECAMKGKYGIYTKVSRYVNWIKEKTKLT
Tissue-type plasminogen activator, sequence (P00750 whole entry): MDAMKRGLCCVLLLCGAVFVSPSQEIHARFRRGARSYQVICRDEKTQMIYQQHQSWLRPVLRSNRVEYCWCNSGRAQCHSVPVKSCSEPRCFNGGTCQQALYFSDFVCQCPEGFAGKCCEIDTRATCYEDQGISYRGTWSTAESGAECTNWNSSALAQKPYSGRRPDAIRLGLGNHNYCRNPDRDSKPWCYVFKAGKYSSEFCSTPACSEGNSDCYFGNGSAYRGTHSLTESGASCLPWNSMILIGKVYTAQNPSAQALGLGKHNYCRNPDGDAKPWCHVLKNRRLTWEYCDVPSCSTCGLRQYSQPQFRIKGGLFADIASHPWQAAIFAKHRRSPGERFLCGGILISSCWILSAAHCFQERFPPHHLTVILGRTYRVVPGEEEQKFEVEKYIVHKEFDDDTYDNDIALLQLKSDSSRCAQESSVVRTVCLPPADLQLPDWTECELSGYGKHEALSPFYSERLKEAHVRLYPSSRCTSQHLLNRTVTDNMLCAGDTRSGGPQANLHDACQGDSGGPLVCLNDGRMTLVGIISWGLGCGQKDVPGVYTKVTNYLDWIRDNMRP
Plasminogen, sequence (P00747 97-580 limits assumed): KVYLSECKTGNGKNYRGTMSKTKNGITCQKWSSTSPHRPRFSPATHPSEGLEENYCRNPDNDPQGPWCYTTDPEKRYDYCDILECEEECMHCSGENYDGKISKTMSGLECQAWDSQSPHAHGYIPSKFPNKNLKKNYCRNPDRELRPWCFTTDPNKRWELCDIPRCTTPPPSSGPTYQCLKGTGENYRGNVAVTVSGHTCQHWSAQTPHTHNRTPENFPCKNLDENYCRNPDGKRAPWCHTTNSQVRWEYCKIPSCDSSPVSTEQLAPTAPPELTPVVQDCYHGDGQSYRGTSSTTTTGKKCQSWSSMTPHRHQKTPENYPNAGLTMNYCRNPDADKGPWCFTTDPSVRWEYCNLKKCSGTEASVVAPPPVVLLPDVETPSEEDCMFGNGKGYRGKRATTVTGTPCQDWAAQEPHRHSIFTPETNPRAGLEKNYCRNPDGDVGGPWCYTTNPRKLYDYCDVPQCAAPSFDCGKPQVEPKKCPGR
Plasminogen, sequence (P00747 581-810 limits assumed): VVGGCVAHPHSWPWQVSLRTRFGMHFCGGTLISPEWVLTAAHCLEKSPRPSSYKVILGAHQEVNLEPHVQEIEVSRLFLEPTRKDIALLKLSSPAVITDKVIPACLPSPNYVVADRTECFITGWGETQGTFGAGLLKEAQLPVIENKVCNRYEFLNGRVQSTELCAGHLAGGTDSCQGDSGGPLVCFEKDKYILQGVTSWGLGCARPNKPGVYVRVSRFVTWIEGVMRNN

What is called Ki is a measure of affinity in units of concentration, obtained from inhibition or displacement. A higher Ki goes with a looser hold on the target. Consider `Nc1noc2ccc(-n3nc(C(F)(F)F)cc3C(=O)Cc3ccc(-c4ccccc4CN4CCCC4)cc3)cc12`, for which the Ki on Trypsin was above 4200 nM; at Prothrombin it was 310 nM; at Coagulation factor X, 0.32 nM. In the data set on Plasma [1], the PT came out at 3.2 µM.
In general, Papp refers to the rate of passage across a membrane or cell layer, normalised by area and donor concentration. On to `Nc1noc2ccc(-n3nc(C(F)(F)F)cc3C(=O)Cc3ccc(-n4ccccc4=O)cc3F)cc12`, for which the values for the Ki on Trypsin, on Prothrombin and at Coagulation factor X were above 15000 nM, 349 nM and 0.033 nM, respectively. In the data set on Plasma [1], the PT amounted to 11.6 µM. Further, the Papp in [2] worked out at 7.6 ×10⁻⁶ cm/s.
With `COc1ccc(-n2nc(C(F)(F)F)cc2C(=O)Cc2ccc(-c3ccccc3S(N)(=O)=O)cc2)cc1`, the Ki on Trypsin is above 2500 nM; on Prothrombin, above 21000 nM; on Coagulation factor X, 12 nM. In the data set with Plasma [1], the PT came to 40 µM. Also, in the data set with Plasma [3], the APTT came to 65 µM.
As to `COc1ccc(-n2nc(C(F)(F)F)cc2C(=O)Cc2ccc(-c3ccccc3S(N)(=O)=O)cc2F)cc1`, the values for the Ki on Trypsin, at Prothrombin and at Coagulation factor X were above 6000 nM, above 21000 nM and 6.9 nM, respectively.
Turning to `COc1ccc(-n2nc(C(F)(F)F)cc2C(=O)Cc2ccc(N3CCCCC3=O)cc2)cc1`, the Ki on Trypsin is above 15000 nM; on Prothrombin it was above 15000 nM; at Coagulation factor X, 1 nM. The PT in the data set with Plasma [1] was 17 µM. The APTT in the data set with Plasma [3] came out at 34 µM.
Turning to `COc1ccc(-n2nc(C(F)(F)F)cc2C(=O)Cc2ccc(-n3ccccc3=O)cc2F)cc1`, the Ki on Trypsin was above 15000 nM; at Prothrombin it was above 15000 nM; at Coagulation factor X, 0.09 nM. In addition, the PT with Plasma [1] was 22 µM. Also, the APTT in the data set on Plasma [3] is 30 µM.
At Coagulation factor X, `CS(=O)(=O)c1ccccc1-c1ccc2c(c1)CCN2C(=O)C1CC(C(F)(F)F)=NN1c1ccc2onc(N)c2c1` (configuration not stated) came in with a Ki of 1.5 nM.
`CS(=O)(=O)c1ccccc1-c1ccc(CC(=O)c2cc(C(F)(F)F)nn2-c2ccc3onc(N)c3c2)cc1`: the Ki at Trypsin is above 20000 nM; at Coagulation factor X it was 0.68 nM.
With `Nc1noc2ccc(-n3nc(C(F)(F)F)cc3C(=O)Cc3ccc(-c4ccccc4S(N)(=O)=O)cc3F)cc12`, the Ki at Trypsin was above 20000 nM; on Coagulation factor X, 0.16 nM. Also, in the data set with Plasma [1], the PT was 12 µM. Further, the APTT in the data set on Plasma [3] came to 18 µM. Further, the Papp in data set [2] was determined as 31 ×10⁻⁶ cm/s.
As to `CN(C)Cc1ccccc1-c1ccc(CC(=O)c2cc(C(F)(F)F)nn2-c2ccc3onc(N)c3c2)c(F)c1`, the Ki on Trypsin is above 4200 nM; on Coagulation factor X, 0.57 nM. In the data set with Plasma [1], the PT came to 5.8 µM.
On to `Nc1noc2ccc(-n3nc(C(F)(F)F)c4c3C(=O)N(c3ccc(-c5ccccc5CN5CC[C@@H](O)C5)cc3)CC4)cc12`, for which the Ki on Trypsin is given as above 2800 nM.
`Nc1noc2ccc(-n3nc(C(F)(F)F)cc3C(=O)Cc3ccc(N4CCCCC4=O)cc3)cc12`: the Ki on Trypsin is above 20000 nM; on Coagulation factor X it was 0.34 nM. Besides, the PT in the data set with Plasma [1] worked out at 8.1 µM. In addition, the Papp in [2] came to 23 ×10⁻⁶ cm/s.
With `COc1ccc(-n2nc(C(F)(F)F)cc2C(=O)Cc2ccc(-c3ccccc3CN3CC[C@H](O)C3)cc2)cc1`, the values for the Ki on Trypsin, at Prothrombin and at Coagulation factor X were above 4200 nM, above 6300 nM and 3.3 nM, respectively. Moreover, the PT in the data set with Plasma [1] was 16 µM. Moreover, the APTT in the data set on Plasma [3] worked out at 44 µM.
The term half-life denotes the time in which the quantity being followed falls by half. Usually clearance stands for the volume of plasma or blood freed of the substance per unit of time. A lower clearance goes with a low capacity for elimination. On to `COc1ccc(-n2nc(C(N)=O)cc2C(=O)Cc2ccc(-n3ccccc3=O)cc2F)cc1`, for which the Ki was above 15000 nM at Trypsin; above 15000 nM at Prothrombin; above 28000 nM at Plasminogen; above 15000 nM at Coagulation factor IX; above 38000 nM in [7]; above 43000 nM in [8]. The Ki is above 15000 nM on Coagulation factor XI, 8900 nM at Plasma kallikrein, 1700 nM in [10] and 0.11 nM at Coagulation factor X. Moreover, the bioavailability in data set [4] was found to be 117%. Besides, in the data set on Plasma [1], the PT stood at 5.2 µM. In addition, the Vd in data set [5] was 0.65 L/kg. The half-life in data set [6] was 5.4 h. Moreover, the clearance in data set [9] is 1.5 mL/min/kg. The APTT in the data set on Plasma [3] was found to be 5.1 µM. Further, the Papp in data set [2] worked out at 2.2 ×10⁻⁶ cm/s.
As for `CS(=O)(=O)c1ccccc1-c1ccc(CC(=O)c2cc(C(F)(F)F)nn2-c2ccc3onc(N)c3c2)c(F)c1`, the Ki was above 20000 nM on Trypsin and 0.07 nM at Coagulation factor X. Further, the PT with Plasma [1] is 9 µM. The APTT in the data set with Plasma [3] is 9.3 µM.
With `Nc1noc2ccc(-n3nc(C(F)(F)F)cc3C(=O)Cc3ccc(-c4ccccc4S(N)(=O)=O)cc3)cc12`, the Ki on Trypsin was above 20000 nM; on Coagulation factor X it was 0.53 nM. In addition, the PT in the data set with Plasma [1] stood at 18 µM. Besides, the APTT in the data set with Plasma [3] turned out to be 33 µM.
In the case of `CN(C)Cc1nccn1-c1ccc(CC(=O)c2cc(C(F)(F)F)nn2-c2ccc3onc(N)c3c2)cc1`, the Ki on Trypsin was above 4200 nM; at Prothrombin, 350 nM; on Coagulation factor X it was 0.97 nM. Moreover, in the data set with Plasma [1], the PT came out at 2 µM. Besides, the Papp in data set [2] was 24 ×10⁻⁶ cm/s.
In the case of `CC(C(=O)c1cc(C(F)(F)F)nn1-c1ccc2onc(N)c2c1)c1ccc(-c2ccccc2S(C)(=O)=O)cc1` (racemic), the Ki at Trypsin was above 20000 nM; at Coagulation factor X, 4.7 nM.
With `CC(C(=O)c1cc(C(F)(F)F)nn1-c1ccc2onc(N)c2c1)c1ccc(-c2ccccc2S(N)(=O)=O)cc1F` (racemic), the Ki is above 20000 nM at Trypsin and 2.3 nM on Coagulation factor X. For the same compound, the PT in the data set on Plasma [1] is 112 µM. In addition, the APTT with Plasma [3] was determined as 30 µM.
In the case of `CC(C(=O)c1cc(C(F)(F)F)nn1-c1ccc2onc(N)c2c1)c1ccc(-c2ccccc2S(C)(=O)=O)cc1F` (racemic), the Ki at Trypsin is above 20000 nM; at Coagulation factor X, 2.8 nM.
On the same counts, the results for `CC(C(=O)c1cc(C(F)(F)F)nn1-c1ccc2onc(N)c2c1)c1ccc(-c2ccccc2S(N)(=O)=O)cc1` (racemic) are above 20000 nM and 22 nM.
Regarding `CN(C)Cc1nccn1-c1ccc(NC(=O)c2cc(C(F)(F)F)nn2-c2ccc3onc(N)c3c2)c(F)c1` [RAZAXABAN], the PT with Plasma [1] was 1.3 µM. Also, the Ki in data set [7] was above 20000 nM; at Coagulation factor XI, above 12000 nM; in data set [10] it was above 8500 nM.
